According to ChEMBL document CHEMBL5252513, “Identification of a Benzoisoxazoloazepine Inhibitor (CPI-0610) of the Bromodomain and Extra-Terminal (BET) Family as a Candidate for Human Clinical Trials” (J Med Chem, 2016):
Calls of active or inactive are those of the source. No cut-off for these calls is given here.

What was measured:
[1] = Toxicity in dog assessed as GI mucosal ulceration at 2 to 6 mg/kg,po QD consecutive for 14 days followed by 2 weeks recovery period; type: organism-based, Canis lupus familiaris; conditions: in vivo, 336 h, dose 2-6 mg/kg, time 14 day
In short: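 Oral suspension given once daily for 14 consecutive days (rat 2, 6, 20 mg/kg; dog 2, 4, 6 mg/kg) in dose range-finding and GLP repeat-dose studies, GLP arms with an added 2-week recovery period; histopathology and clinical pathology findings recorded.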

[2] = target: T1, Transcription intermediary factor 1-alpha (Homo sapiens, UniProt O15164); assay: Displacement of biotinylated JQ1 from TRIM24 bromodomain (unknown origin) incubated for 20 mins by AlphaLISA assay
T1 sequence (O15164 whole entry): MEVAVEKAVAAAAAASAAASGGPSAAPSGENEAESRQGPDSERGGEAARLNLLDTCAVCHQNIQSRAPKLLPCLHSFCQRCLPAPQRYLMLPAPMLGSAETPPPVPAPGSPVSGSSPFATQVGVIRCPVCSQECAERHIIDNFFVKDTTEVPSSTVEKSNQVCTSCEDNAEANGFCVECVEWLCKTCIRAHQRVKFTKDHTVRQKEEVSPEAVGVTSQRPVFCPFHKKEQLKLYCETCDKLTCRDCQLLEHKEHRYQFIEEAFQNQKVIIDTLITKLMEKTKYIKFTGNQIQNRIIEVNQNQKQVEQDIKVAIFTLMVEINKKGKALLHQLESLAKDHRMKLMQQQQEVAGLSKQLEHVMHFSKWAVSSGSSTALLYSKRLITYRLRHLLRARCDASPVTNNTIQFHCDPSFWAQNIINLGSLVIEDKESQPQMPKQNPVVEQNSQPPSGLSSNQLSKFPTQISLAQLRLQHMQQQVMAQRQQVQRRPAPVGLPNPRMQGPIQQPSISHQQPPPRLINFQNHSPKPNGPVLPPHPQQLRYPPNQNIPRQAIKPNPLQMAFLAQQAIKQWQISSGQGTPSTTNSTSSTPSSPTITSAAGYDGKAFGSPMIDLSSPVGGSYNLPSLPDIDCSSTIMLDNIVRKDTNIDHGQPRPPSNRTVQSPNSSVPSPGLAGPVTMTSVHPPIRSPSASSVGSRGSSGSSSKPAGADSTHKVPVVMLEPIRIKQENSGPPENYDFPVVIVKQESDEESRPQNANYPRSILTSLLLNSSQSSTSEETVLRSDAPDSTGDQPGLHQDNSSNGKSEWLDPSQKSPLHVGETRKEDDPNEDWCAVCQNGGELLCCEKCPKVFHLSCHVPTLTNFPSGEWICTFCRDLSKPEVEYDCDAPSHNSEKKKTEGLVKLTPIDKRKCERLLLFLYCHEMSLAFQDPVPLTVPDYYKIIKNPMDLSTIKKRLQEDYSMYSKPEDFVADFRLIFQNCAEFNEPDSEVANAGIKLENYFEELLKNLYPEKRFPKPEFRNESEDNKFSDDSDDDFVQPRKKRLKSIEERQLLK

MV4-11 [3] = assay: In vivo inhibition of BRD4 in human MV4-11 cells xenografted in BALB/c mouse assessed as reduction in cellular MYC mRNA expression level in plasma at 15 mg/kg,sc BID and measured at 4 hrs by PCR anlaysis; type: functional, organism-based
In short: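 Pharmacodynamic study in MV-4-11 AML mouse xenograft. Dosing was 15 mg/kg subcutaneous twice daily. At 4, 8 and 12 h after the second dose, MYC mRNA was measured against vehicle, and compound levels were measured in plasma and tumor. Free plasma concentration was estimated alongside total levels.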

[4] = Protein binding in mouse plasma; type: ADME, cell-free; conditions: read-out: PPB (converted)
[5] = target: T2, ATPase family AAA domain-containing protein 2 (Homo sapiens, UniProt Q6PL18); assay: Binding affinity to ATAD2 bromodomain (unknown origin) incubated for 60 mins by TR-FRET assay
T2 sequence (Q6PL18 whole entry): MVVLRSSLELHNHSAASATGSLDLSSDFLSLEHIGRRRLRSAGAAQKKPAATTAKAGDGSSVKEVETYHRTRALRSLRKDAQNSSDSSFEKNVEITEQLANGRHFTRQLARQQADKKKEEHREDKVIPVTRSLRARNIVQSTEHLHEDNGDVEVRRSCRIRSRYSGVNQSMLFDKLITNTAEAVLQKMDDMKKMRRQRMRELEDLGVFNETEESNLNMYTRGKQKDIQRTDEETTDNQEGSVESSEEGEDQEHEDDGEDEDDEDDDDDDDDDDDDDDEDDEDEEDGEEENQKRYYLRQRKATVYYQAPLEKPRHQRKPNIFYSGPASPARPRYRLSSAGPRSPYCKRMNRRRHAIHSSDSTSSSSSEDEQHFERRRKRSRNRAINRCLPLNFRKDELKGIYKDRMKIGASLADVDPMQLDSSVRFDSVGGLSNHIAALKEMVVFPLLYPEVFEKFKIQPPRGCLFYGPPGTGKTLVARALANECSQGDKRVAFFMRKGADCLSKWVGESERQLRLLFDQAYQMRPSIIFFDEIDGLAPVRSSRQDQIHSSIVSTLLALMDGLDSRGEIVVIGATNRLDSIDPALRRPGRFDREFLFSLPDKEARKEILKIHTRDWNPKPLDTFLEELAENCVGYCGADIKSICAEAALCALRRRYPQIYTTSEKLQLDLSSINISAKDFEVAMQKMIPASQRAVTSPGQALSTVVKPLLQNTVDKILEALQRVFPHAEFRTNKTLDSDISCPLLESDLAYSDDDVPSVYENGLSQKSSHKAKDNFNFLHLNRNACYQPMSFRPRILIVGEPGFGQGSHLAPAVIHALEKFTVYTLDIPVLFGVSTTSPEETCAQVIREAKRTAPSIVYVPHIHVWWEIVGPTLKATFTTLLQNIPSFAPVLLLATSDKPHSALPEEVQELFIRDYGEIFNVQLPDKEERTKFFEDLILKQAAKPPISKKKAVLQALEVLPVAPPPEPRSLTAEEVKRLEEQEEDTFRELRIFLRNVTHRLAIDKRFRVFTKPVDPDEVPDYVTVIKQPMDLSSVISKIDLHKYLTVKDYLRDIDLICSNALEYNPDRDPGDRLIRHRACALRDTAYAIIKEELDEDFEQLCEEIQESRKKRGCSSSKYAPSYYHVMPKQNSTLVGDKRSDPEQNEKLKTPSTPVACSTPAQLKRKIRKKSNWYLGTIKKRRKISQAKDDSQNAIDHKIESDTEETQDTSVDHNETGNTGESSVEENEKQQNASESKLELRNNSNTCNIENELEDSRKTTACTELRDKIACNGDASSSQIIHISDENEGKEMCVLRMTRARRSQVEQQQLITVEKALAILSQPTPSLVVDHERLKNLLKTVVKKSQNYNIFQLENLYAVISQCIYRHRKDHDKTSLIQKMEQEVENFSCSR

MV4-11 [6] = assay: Antitumor activity against human MV4-11 cells xenografted in BALB/c mouse assessed as slower tumor regrowth after drug therapy removal at 10 mg/kg,sc BID in presence of doxorubicin at 2 mg/kg,iv BIW for 28 days; type: functional, organism-based; conditions: time 28.0 day
[7] = Oral bioavailability in dog at 2.5 mg/kg; type: ADME, organism-based, Canis lupus familiaris; conditions: in vivo

Question: With Cc1noc2c1-c1ccccc1C(c1ccc(Cl)cc1)=N[C@H]2CC(N)=O [PELABRESIB] as the molecule, how does the Activity [1] read?
Answer: Its Activity is “Toxic”.

Question: What about the IC50 [2] of the same molecule?
Answer: The IC50 was > 20 µM.

Question: What about the inhibition (MV4-11 [3]) of the same molecule?
Answer: The inhibition was “Active”.

Question: What about the fraction unbound [4] of the same molecule?
Answer: Its fraction unbound is 0.03.

Question: And the IC50 [5]?
Answer: Its IC50 is > 80 µM.

Question: What about the Activity (MV4-11 [6]) of the same molecule?
Answer: The Activity was “Active”.

Question: What about the bioavailability [7] of the same molecule?
Answer: Its bioavailability is 45%.
